One data set relates to Pseudomonas aeruginosa. Description: Antibacterial activity against Pseudomonas aeruginosa ATCC 27853 after 24 to 96 hrs by twofold serial dilution method. The format is functional. The gist of the method: (§1)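 Strains kept at -70 °C, grown at 30 °C on blood agar and suspended in physiological saline to OD 0.1 at 595 nm. The suspension was diluted 10× and 2 µL added to 100 µL nutrient broth with yeast extract. Peptides came from an ethanol stock (4 g/L), were diluted in water and twofold diluted in broth (64 to 1 mg/L). Plates were incubated at 30 °C for 24–96 h. MIC was the lowest concentration inhibiting growth.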

Data set [1] deals with erythrocyte (Homo sapiens). Description: Cytotoxicity against human erythrocytes assessed as induction of hemolysis at 10 uL after 4 hrs.
Data set [2] deals with Staphylococcus epidermidis. Description: Antibacterial activity against Staphylococcus epidermidis ATCC 12228 after 24 to 96 hrs by twofold serial dilution method. The class given is functional. The gist of the method:
as §1

In the next data set the test system is Staphylococcus aureus. Description: Antibacterial activity against Staphylococcus aureus ATCC 29213 after 24 to 96 hrs by twofold serial dilution method. The class given is functional. The gist of the method: as §1
A further data set has as its system Enterococcus faecalis. Description: Antibacterial activity against Enterococcus faecalis ATCC 29212 after 24 to 96 hrs by twofold serial dilution method. The format is functional. The gist of the method:
as §1

For a further data set, the system named is Bacillus cereus. Description: Antibacterial activity against Bacillus cereus ATCC 11778 after 24 to 96 hrs by twofold serial dilution method. The format is functional. The gist of the method: as §1
The next data set concerns Escherichia coli. Description: Antibacterial activity against Escherichia coli ATCC 25922 after 24 to 96 hrs by twofold serial dilution method. The class given is functional. In short, it runs like this:
as §1

The nature of data set [3]: Solubility in 30% DMSO. The class given is physicochemical.

Usually MIC stands for the lowest concentration that inhibits growth of the organism. Lower therefore signals greater potency.

In brackets after ≈: the same amount, converted by molar mass. Where only a bound is given, the exact number is not on record here.

With `CC(C)C[C@@H]1NC(=O)[C@H](CCCN)NC(=O)[C@H](C(C)C)NC(=O)[C@H](Cc2c[nH]c3ccccc23)NC(=O)[C@H](CC(=O)O)NC(=O)[C@H](CC(N)=O)NC(=O)[C@@H](Cc2ccccc2)NC(=O)[C@H](Cc2c[nH]c3ccccc23)NC(=O)[C@@H]2CCCN2C(=O)[C@@H](Cc2ccc(O)cc2)NC1=O` [LOLOATIN C], the MIC with Pseudomonas aeruginosa was more than 64 µg/mL; in data set [2], 8 µg/mL (≈ 5.99 µM); in the data set on Staphylococcus aureus it was 8 µg/mL (≈ 5.99 µM); with Enterococcus faecalis, 8 µg/mL (≈ 5.99 µM); against Bacillus cereus it was 8 µg/mL (≈ 5.99 µM); against Escherichia coli it was more than 64 µg/mL. The Activity result in data set [1] is “Toxic”.

With `CC(C)C[C@@H]1NC(=O)[C@H](CCCN)NC(=O)[C@H](C(C)C)NC(=O)[C@H](Cc2c[nH]c3ccccc23)NC(=O)[C@H](CC(=O)O)NC(=O)[C@@H]2O[C@H](CNC(=O)[C@H](Cc3c[nH]c4ccccc34)NC(=O)[C@@H]3CCCN3C(=O)[C@@H](Cc3ccc(O)cc3)NC1=O)[C@@H](OCc1ccccc1)[C@@H]2O`, the minimum inhibitory concentration (MIC) (in the data set with Pseudomonas aeruginosa; in data set [2]; against Staphylococcus aureus; in the data set on Enterococcus faecalis; against Bacillus cereus; against Escherichia coli) was more than 64 µg/mL in each case. Further, the Activity result in data set [1] is recorded as “Non-toxic”.

For `CC(C)C[C@@H]1NC(=O)[C@H](CCCN)NC(=O)[C@H](C(C)C)NC(=O)[C@@H]2O[C@H](CNC(=O)[C@H](CC(N)=O)NC(=O)[C@H](Cc3ccccc3)NC(=O)[C@H](Cc3c[nH]c4ccccc34)NC(=O)[C@@H]3CCCN3C(=O)[C@@H](Cc3ccc(O)cc3)NC1=O)[C@@H](OCc1ccccc1)[C@@H]2O`, the solubility result in data set [3] is reported as “Insoluble”. For the same molecule, the minimal inhibitory concentration (MIC) was more than 64 µg/mL against Pseudomonas aeruginosa; 32 µg/mL (≈ 24.9 µM) in data set [2]; more than 64 µg/mL against Staphylococcus aureus; more than 64 µg/mL with Enterococcus faecalis; 64 µg/mL (≈ 49.9 µM) in the data set on Bacillus cereus; more than 64 µg/mL in the data set on Escherichia coli. In addition, in data set [1], the Activity result is “Toxic”.

With `CC(C)C[C@@H]1NC(=O)[C@H](CCCN)NC(=O)[C@H](C(C)C)NC(=O)[C@H](Cc2c[nH]c3ccccc23)NC(=O)[C@H](CC(=O)O)NC(=O)[C@H](CC(N)=O)NC(=O)[C@H](Cc2ccccc2)NC(=O)[C@H](Cc2c[nH]c3ccccc23)NC(=O)[C@@H]2CCCN2C(=O)[C@@H](Cc2ccc(O)cc2)NC1=O`, in data set [3], the solubility result is recorded as “Insoluble”. Besides, the MIC in the data set on Pseudomonas aeruginosa was more than 64 µg/mL; in data set [2] it was 32 µg/mL (≈ 24 µM); against Staphylococcus aureus it was 64 µg/mL (≈ 47.9 µM); in the data set on Enterococcus faecalis, more than 64 µg/mL; in the data set on Bacillus cereus it was 32 µg/mL (≈ 24 µM); against Escherichia coli, more than 64 µg/mL. Moreover, the Activity result in data set [1] is “Toxic”.

Turning to `CC(C)C[C@@H]1NC(=O)[C@H](CCCN)NC(=O)[C@H](C(C)C)NC(=O)[C@H](Cc2c[nH]c3ccccc23)NC(=O)[C@H](CC(=O)O)NC(=O)[C@H](CC(N)=O)NC(=O)[C@@H](Cc2ccccc2)NC(=O)[C@H](Cc2c[nH]c3ccccc23)NC(=O)[C@@H]2O[C@H](CNC1=O)[C@@H](OCc1ccccc1)[C@@H]2O`, the solubility result in data set [3] was “Insoluble”. The minimal inhibitory concentration (MIC) (against Pseudomonas aeruginosa; in data set [2]; against Staphylococcus aureus; in the data set with Enterococcus faecalis; in the data set on Bacillus cereus; in the data set with Escherichia coli) was more than 64 µg/mL in each case. Moreover, the Activity result in data set [1] is on record as “Non-toxic”.

Take `CC(C)C[C@@H]1NC(=O)[C@H](CCCN)NC(=O)[C@H](C(C)C)NC(=O)[C@@H]2O[C@H](CNC(=O)[C@H](CC(N)=O)NC(=O)[C@@H](Cc3ccccc3)NC(=O)[C@H](Cc3c[nH]c4ccccc34)NC(=O)[C@@H]3CCCN3C(=O)[C@@H](Cc3ccc(O)cc3)NC1=O)[C@@H](OCc1ccccc1)[C@@H]2O`: the solubility result in data set [3] is given as “Insoluble”. The minimum inhibitory concentration (MIC) (in the data set on Pseudomonas aeruginosa; in data set [2]; in the data set on Staphylococcus aureus; against Enterococcus faecalis; against Bacillus cereus; in the data set on Escherichia coli) was more than 64 µg/mL throughout. Further, the Activity entry in data set [1] is “Non-toxic”.

In the case of `CC(C)C[C@@H]1NC(=O)[C@H](CCCN)NC(=O)[C@H](C(C)C)NC(=O)[C@H](Cc2c[nH]c3ccccc23)NC(=O)[C@@H](CC(=O)O)NC(=O)[C@H](CC(N)=O)NC(=O)[C@H](Cc2ccccc2)NC(=O)[C@H](Cc2c[nH]c3ccccc23)NC(=O)[C@@H]2CCCN2C(=O)[C@@H](Cc2ccc(O)cc2)NC1=O`, the minimal inhibitory concentration (MIC) (in the data set on Pseudomonas aeruginosa; in data set [2]; against Staphylococcus aureus; against Enterococcus faecalis; with Bacillus cereus; against Escherichia coli) was more than 64 µg/mL each time.

For the origin of these results see ChEMBL document CHEMBL1152548, “Structural and biological evaluation of some loloatin C analogues” (Bioorg Med Chem, 2009).
